Active and inactive are the calls of the source. The calls are words filed in the database; no cut-off is given here.
Assays:
Human respirovirus 3 = test: Antiviral activity against Parainfluenza virus 3 infected in african green monkey Vero cells assessed as inhibition of virus-induced cytopathic effect at 0.32 to 100 uM; format: functional, organism-based
How it was run: (§1)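 Confluent cell cultures were infected with 100 CCID50 of virus in the presence of test compound at 100, 40, 8, 1.6 and 0.32 μM. Cytopathic effect was scored once it was complete in untreated infected controls.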

[1] = tested on: Radical scavenging activity; test: Antioxidant activity assessed as DPPH free radical scavenging activity at 100 uM after 60 mins by spectrophotometric analysis; format: functional
How it was run: (§2)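 0.05 mM DPPH in absolute ethanol mixed with an equal volume of compound in DMSO (final 100 μM). Shaken and left 20 or 60 min, then absorbance read at 517 nm and percent activity calculated. Three replicates, averaged.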

Sindbis virus = test: Antiviral activity against Sindbis virus infected in african green monkey Vero cells assessed as inhibition of virus-induced cytopathic effect at 0.32 to 100 uM; format: functional, organism-based; how it was run: as §1
Coxsackievirus B4 [2] = test: Antiviral activity against Coxsackievirus B4 infected in african green monkey Vero cells assessed as inhibition of virus-induced cytopathic effect at 0.32 to 100 uM; format: functional, organism-based; how it was run: as §1
Human alphaherpesvirus 1 = test: Antiviral activity against HSV1 KOS infected in human lung fibroblast assessed as inhibition of virus-induced cytopathic effect at 0.32 to 100 uM; format: functional, organism-based; how it was run: as §1
Influenza A virus [3] = test: Antiviral activity against Influenza A virus H1N1 infected in MDCK cells assessed as inhibition of virus-induced cytopathic effect at 0.32 to 100 uM; format: functional, organism-based
How it was run: (§3)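 Confluent MDCK monolayers were infected in the presence of the compound at 100, 40, 8, 1.6 and 0.32 μM. Viral cytopathicity was scored once it was complete in untreated infected control cultures.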

[4] = tested on: Human immunodeficiency virus 1; test: Antiviral activity against HIV1 3B infected in human CEM cells assessed as inhibition of virus-induced CEM giant cell formation at 0.32 to 100 uM after 4 days; format: functional, organism-based; settings: CCRF-CEM
How it was run: (§4)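 CEM cells (~3 × 10^5 cells/cm³) exposed to 100 CCID50/ml of virus and seeded into wells holding compound dilutions. Incubated 4 days at 37 °C, then giant cell formation examined microscopically.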

[5] = tested on: Human immunodeficiency virus 2; test: Antiviral activity against HIV2 ROD infected in human CEM cells assessed as inhibition of virus-induced CEM giant cell formation at 0.32 to 100 uM after 4 days; format: functional, organism-based; settings: ISOLATE ROD, CCRF-CEM; how it was run: as §4
[6] = tested on: Vesicular stomatitis virus; test: Antiviral activity against VSV infected in human lung fibroblast assessed as inhibition of virus-induced cytopathic effect at 0.32 to 100 uM; format: functional, organism-based
MCF7 = test: Cytostatic activity against human MCF7 cells after 72 hrs by MTT assay; format: functional, cell-based; settings: MCF7, 72 h
How it was run: (§5)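 Monolayers in DMEM with 10% FBS, 2 mM L-glutamine and penicillin/streptomycin, 37 °C, 5% CO2. Seeded at 1–3 × 10^4 cells/ml, then compound added in tenfold dilutions (10⁻⁸–10⁻⁴ M) for 72 h. MTT read at 570 nm; percent growth taken against time-zero and untreated controls. IC50 by linear regression; quadruplicate, at least two experiments.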

Influenza A virus [7] = test: Antiviral activity against Influenza A virus H3N2 infected in MDCK cells assessed as inhibition of virus-induced cytopathic effect at 0.32 to 100 uM; format: functional, organism-based; how it was run: as §3
Coxsackievirus B4 [8] = test: Antiviral activity against Coxsackievirus B4 infected in human cervix carcinoma cells assessed as inhibition of virus-induced cytopathic effect at 0.32 to 100 uM; format: functional, organism-based; how it was run: as §1
[9] = tested on: Mammalian orthoreovirus 1; test: Antiviral activity against Reovirus-1 infected in african green monkey Vero cells assessed as inhibition of virus-induced cytopathic effect at 0.32 to 100 uM; format: functional, organism-based; how it was run: as §1
L1210 = test: Cytostatic activity against mouse L1210 cells after 2 days by coulter counter analysis; format: functional, cell-based; settings: L1210, 48 h
How it was run: (§6)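 300,000–500,000 cells/ml mixed 1:1 with compound dilutions and incubated at 37 °C for 2 days (L1210) or 3 days (CEM, HeLa). Cell number counted with a Coulter counter; HeLa trypsinized before counting.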

HCT-116 = test: Cytostatic activity against human HCT116 cells after 72 hrs by MTT assay; format: functional, cell-based; settings: HCT-116, 72 h; how it was run: as §5
NCI-H460 = test: Cytostatic activity against human NCI-H460 cells after 72 hrs by MTT assay; format: functional, cell-based; settings: NCI-H460, 72 h; how it was run: as §5
Vaccinia virus = test: Antiviral activity against Vaccinia virus infected in human lung fibroblast assessed as inhibition of virus-induced cytopathic effect at 0.32 to 100 uM; format: functional, organism-based; settings: Orthopoxvirus vaccinia
[10] = Antioxidant activity assessed as inhibition of AAPH-induced linoleic acid lipid peroxidation by measuring conjugated diene hydroperoxide level; format: functional; set-up: concentration or dose not given beside the values; settings: dose or concentration not given here
How it was run: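 Linoleic acid sodium salt (10 μL of 16 mM) in 0.05 M phosphate buffer pH 7.4 at 37 °C. Oxidation started under air with 50 μL of 40 mM AAPH. Conjugated diene hydroperoxide formation followed as absorbance rise at 234 nm; control contains the same DMSO level. At least triplicate.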

[11] = tested on: Respiratory syncytial virus; test: Antiviral activity against RSV infected in human cervix carcinoma cells assessed as inhibition of virus-induced cytopathic effect at 0.32 to 100 uM; format: functional, organism-based; how it was run: as §1
Felid alphaherpesvirus 1 = test: Antiviral activity against Feline herpesvirus infected in feline CRFK cells assessed as inhibition of virus-induced cytopathic effect at 0.32 to 100 uM; format: functional, organism-based; how it was run: as §1
CCRF-CEM = test: Cytostatic activity against human CEM cells after 3 days by coulter counter analysis; format: functional, cell-based; settings: 72 h; how it was run: as §6
HeLa = test: Cytostatic activity against human HeLa cells after 3 days by coulter counter analysis; format: functional, cell-based; settings: 72 h; how it was run: as §6
Human alphaherpesvirus 2 = test: Antiviral activity against HSV2 G infected in human lung fibroblast assessed as inhibition of virus-induced cytopathic effect at 0.32 to 100 uM; format: functional, organism-based; settings: strain G; how it was run: as §1
Punta Toro virus = test: Antiviral activity against Punta Toro virus infected in african green monkey Vero cells assessed as inhibition of virus-induced cytopathic effect at 0.32 to 100 uM; format: functional, organism-based; how it was run: as §1
Feline coronavirus = test: Antiviral activity against Feline coronavirus infected in feline CRFK cells assessed as inhibition of virus-induced cytopathic effect at 0.32 to 100 uM; format: functional, organism-based; how it was run: as §1
[12] = tested on: Vesicular stomatitis virus; test: Antiviral activity against Vesicular stomatitis virus infected in human cervix carcinoma cells assessed as inhibition of virus-induced cytopathic effect at 0.32 to 100 uM; format: functional, organism-based
How it was run: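 Confluent human cervix carcinoma (HeLa) cultures received 100 CCID50 of VSV together with the compound at 100, 40, 8, 1.6 or 0.32 μM. Cytopathicity was read at the point of full CPE in infected, untreated control wells.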

Glycine max = test: Inhibition of soybean LOX assessed as conversion of sodium linoleate to 13- hydroperoxylinoleic acid at 100 uM
Influenza B virus = test: Antiviral activity against Influenza B virus infected in MDCK cells assessed as inhibition of virus-induced cytopathic effect at 0.32 to 100 uM; format: functional, organism-based; how it was run: as §3
[13] = tested on: Radical scavenging activity; test: Antioxidant activity assessed as DPPH free radical scavenging activity at 100 uM after 20 mins by spectrophotometric analysis; format: functional; how it was run: as §2

SMILES | inhibition (Human respirovirus 3) | Activity [1] | inhibition (Sindbis virus) | inhibition (Coxsackievirus B4 [2]) | inhibition (Human alphaherpesvirus 1) | inhibition (Influenza A virus [3]) | inhibition [4] | inhibition [5] | inhibition [6] | IC50 (MCF7) [µM] | inhibition (Influenza A virus [7]) | inhibition (Coxsackievirus B4 [8]) | inhibition [9] | IC50 (HCT-116) [µM] | IC50 (NCI-H460) [µM] | inhibition (Vaccinia virus) | inhibition [10] [%] | inhibition [11] | inhibition (Felid alphaherpesvirus 1) | Activity [13] | further results
CC(C(=O)NNC(=O)NO)c1cccc(Oc2ccccc2)c1 (centres undefined) | inactive | 66% | inactive | inactive | inactive | inactive | inactive | inactive | inactive | > 100 | inactive | inactive | inactive | > 100 | > 100 | inactive | 22 | inactive | inactive | 39% | IC50 (L1210): 125 µM; IC50 (CCRF-CEM): 183 µM; IC50 (HeLa): ≥ 250 µM; inhibition (Human alphaherpesvirus 2): inactive; inhibition (Punta Toro virus): inactive; inhibition (Feline coronavirus): inactive; inhibition [12]: inactive; inhibition (Glycine max): 3%; inhibition (Influenza B virus): inactive
CC(C)Cc1ccc(C(C)C(=O)NN)cc1 (centres undefined) | inactive | 1% | inactive | inactive | inactive | inactive | inactive | inactive | inactive | > 100 | inactive | inactive | inactive | > 100 | > 100 | inactive | 6 | inactive | inactive | inactive | IC50 (L1210): 170 µM; IC50 (CCRF-CEM): 147 µM; IC50 (HeLa): 129 µM; inhibition (Human alphaherpesvirus 2): inactive; inhibition (Punta Toro virus): inactive; inhibition (Feline coronavirus): inactive; inhibition [12]: inactive; inhibition (Glycine max): 8%; inhibition (Influenza B virus): inactive
CC(C(=O)NNC(=O)NOCc1ccccc1)c1cccc(Oc2ccccc2)c1 (centres undefined) | inactive | inactive | inactive | inactive | inactive | inactive | inactive | inactive | inactive | 81 | inactive | inactive | inactive | 76 | > 100 | inactive | 8 | inactive | inactive | inactive | IC50 (L1210): 84 µM; IC50 (CCRF-CEM): 91 µM; IC50 (HeLa): 76 µM; inhibition (Human alphaherpesvirus 2): inactive; inhibition (Punta Toro virus): inactive; inhibition (Feline coronavirus): inactive; inhibition [12]: inactive; inhibition (Glycine max): 6%; inhibition (Influenza B virus): inactive
CC(C(=O)NNC(=O)NNC(=O)NOCc1ccccc1)c1cccc(Oc2ccccc2)c1 (centres undefined) | inactive | 15% | inactive | inactive | inactive | inactive | inactive | inactive | inactive | 26 | inactive | inactive | inactive | 84 | > 100 | inactive | 26 | inactive | inactive | 8% | IC50 (L1210): 103 µM; IC50 (CCRF-CEM): 90 µM; inhibition (Human alphaherpesvirus 2): inactive; inhibition (Punta Toro virus): inactive; inhibition (Feline coronavirus): inactive; inhibition [12]: inactive; inhibition (Glycine max): inactive; inhibition (Influenza B virus): inactive
CC(Cc1ccc(O)c(O)c1)C(C)Cc1ccc(O)c(O)c1 (centres undefined) | – | 91% | – | – | – | – | – | – | – | – | – | – | – | – | – | – | – | – | – | 80% | –
Cc1c(C)c2c(c(C)c1O)CCC(C)(C(=O)O)O2 (centres undefined) | – | – | – | – | – | – | – | – | – | – | – | – | – | – | – | – | 63 | – | – | – | –
CC(C(=O)NNC(=O)NC1CCCCC1)c1cccc(Cc2ccccc2)c1 (centres undefined) | inactive | 10% | inactive | inactive | inactive | inactive | inactive | inactive | inactive | 16 | inactive | inactive | inactive | 22 | 23 | inactive | 31 | inactive | inactive | 3% | IC50 (CCRF-CEM): 25 µM; IC50 (HeLa): 45 µM; inhibition (Human alphaherpesvirus 2): inactive; inhibition (Punta Toro virus): inactive; inhibition (Feline coronavirus): inactive; inhibition [12]: inactive; inhibition (Glycine max): 10%; inhibition (Influenza B virus): inactive
CC(C)Cc1ccc(C(C)C(=O)NNC(=O)NNC(=O)NOCc2ccccc2)cc1 (centres undefined) | inactive | 18% | inactive | inactive | inactive | inactive | inactive | inactive | inactive | 19 | inactive | inactive | inactive | 56 | 71 | inactive | 13 | inactive | inactive | 11% | IC50 (CCRF-CEM): 106 µM; IC50 (HeLa): 98 µM; inhibition (Human alphaherpesvirus 2): inactive; inhibition (Punta Toro virus): inactive; inhibition (Feline coronavirus): inactive; inhibition [12]: inactive; inhibition (Glycine max): inactive; inhibition (Influenza B virus): inactive

Source: ChEMBL document CHEMBL2010803, “Novel NSAID 1-acyl-4-cycloalkyl/arylsemicarbazides and 1-acyl-5-benzyloxy/hydroxy carbamoylcarbazides as potential anticancer agents and antioxidants” (Eur J Med Chem, 2012)
